Consider one compound from PMC11040708 (JACS Au, 2024).

Broadly, the Kd is the constant that tells how readily two partners part at equilibrium. A low value points to a tighter complex.

In this test the target is N-HSP90α WT (Homo sapiens, UniProt P07900). Put plainly: SPR kinetics, two-state reaction model, amine-coupled protein. In kind it is binding. An outline of the steps: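 Protein was pre-incubated with a 100-fold excess of a reference ATP-site inhibitor, diluted to 20 μg/mL in acetate pH 4.50, and amine-coupled to a CM5 chip (~4000 RU). Compounds came from 10 mM DMSO stock as 2-fold series in HEPES/Tween 20 buffer at 30 μL/min, with 120 s contact and 200–600 s dissociation. Solvent-corrected, double-referenced data were fitted with mass transport.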
Background: SPR reads the build-up and loss of mass on a sensor chip optically.

Take `O=c1cc(-c2ccc(O)c(O)c2)oc2cc(O[C@@H]3O[C@H](CO)[C@@H](O)[C@H](O)[C@H]3O)cc(O)c12` [compound 5]: the Kd was determined as 6.06 µM.
